# Assay results taken from publication PMC2797757 (Journal of medicinal chemistry, 2009).
# Entries after “also recorded” stand apart in the source; their conditions may differ.
# Tests used:
# [1] = tested on: MCF-7 human breast carcinoma cells; assay: Growth of MCF-7 cells; type: cell-based; settings: MCF7, 48 h, read-out: MCF-7 IC50 ± SD
# [2] = tested on: Saccharomyces cerevisiae BY4741 wild type strain; assay: Yeast toxicity protocol; type: cell-based; settings: 20 μM, growth recorded after 3 days at 28 °C; for effect on viability/growth of BY4741 strain cells: 18 h incubation; for serial dilution to which cell growth was limited: 10-fold serial cell dilution
# How it was run: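 S. cerevisiae BY4741 (MATa his3Δ1 leu2Δ0 met15Δ0 ura3Δ0) grown at 28 °C in SD minimal medium with 2% glucose. Exponential cells (5 × 10^6/mL) exposed to 20 μM for 18 h at 28 °C, then centrifuged, washed twice with water and resuspended in SD. Serial 10-fold dilutions incubated overnight at 28 °C, spotted on YPD plates, and growth scored after 3 days at 28 °C.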
# [3] = tested on: tubulin; assay: [3H]Colchicine binding assay; parameters: species or system bovine; settings: Tubulin 1 μM; [3H]colchicine and inhibitor both 5 μM
# [4] = tested on: HeLa cervical cancer cells; assay: Cell viability/proliferation assay, HeLa; type: cell-based, human; settings: 24 h, control cells = 100%
# How it was run: (§1)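 Cells grown at 37 °C, 5% CO2, in D-MEM with 10% fetal calf serum, 4 mM glutamine and 2 mM pyruvate; HCT116/chr3 also got 500 μg/mL G418. Seeded at 1 × 10^3 cells/well and treated 24 h later for 24 h from a 10 mM DMSO stock. Vehicle control was 1% DMSO. Tetrazolium reagent added for 4 h at 37 °C, then absorbance read at 492 nm. Quadruplicate, three repeats; results are % of control, mean ± SD.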
# [5] = tested on: HCT116/chr3 human colon cancer cells; assay: Cell viability/proliferation assay, HCT116/chr3; type: cell-based; settings: 24 h, control cells = 100%
# How it was run: as §1
# [6] = tested on: HEK, human embryonic kidney 293 cells; assay: Growth inhibition, MTT, HEK; type: cell-based; settings: read-out: HEK IC50 ± SD; MTT method; incubation 48 h
# [7] = tested on: U937, human leukemic monocyte lymphoma cells; assay: Growth inhibition, MTT, U937; type: cell-based; settings: read-out: U937 IC50 ± SD; MTT method; incubation 48 h
# [8] = tested on: HAOSMC: human aortic smooth muscle cells; assay: Growth inhibition of nontransformed cells, HAOSMC; type: cell-based; settings: read-out: HAOSMC IC50 ± SD
# [9] = tested on: PtK2: potorous tridactylis kidney epithelial cells; assay: Growth inhibition of nontransformed cells, PtK2; type: cell-based, Potorus tridactylis; settings: read-out: PtK2 IC50 ± SD
# [10] = tested on: A10, rat embryonic aortic smooth muscle cells; assay: Growth inhibition of nontransformed cells, A10; type: cell-based; settings: read-out: A10 IC50 ± SD
# [11] = tested on: HUVEC: human umbilical vein endothelial cells; assay: Growth inhibition of nontransformed cells, HUVEC; type: cell-based; settings: read-out: HUVEC IC50 ± SD
# [12] = tested on: M14, human melanoma cells; assay: Growth inhibition, MTT, M14; type: cell-based; settings: read-out: M14 IC50 ± SD; MTT method; incubation 48 h
# [13] = tested on: HEK cells; assay: Time-lapse microscopy, HEK cell morphology and growth; type: cell-based, human; settings: 48 h treatment
# [14] = tested on: M14 cells; assay: Time-lapse microscopy, M14 cell morphology and growth; type: cell-based, human; settings: 48 h treatment
molecule,measurement,setting,value
COc1cc(Sc2c[nH]c3ccccc23)cc(OC)c1OC [Compound 3],IC50,[1],34 ± 9 nM
COC(=O)c1[nH]c2ccccc2c1Sc1cc(OC)c(OC)c(OC)c1 [Compound 6],IC50,[1],25 ± 1 nM
COc1cc(Sc2c[nH]c3ccc(Cl)cc23)cc(OC)c1OC [Compound 12],IC50,[1],77 ± 7 nM
CCOC(=O)c1[nH]c2ccc(Cl)cc2c1Sc1cc(OC)c(OC)c(OC)c1 [Compound 18],IC50,[1],110 ± 2 nM
"COc1cc(Cn2cccc2C(=O)O)cc(OC)c1OC [Compound 54, 1-(3,4,5-Trimethoxybenzyl)-1H-pyrrole-2-carboxylic acid]",effect on viability/growth of BY4741 strain cells,[2],effectively inhibited growth; also recorded: strongly reduced the viability
same,serial dilution to which cell growth was limited,[2],first dilution
"(5-Bromo-1H-indol-3-yl)(3,4,5-trimethoxyphenyl)methanone [Compound 25]",inhibition colchicine binding (% ± SD),[3],45±5%
"(5-Methoxy-1H-indol-3-yl)-(3,4,5-trimethoxyphenyl)methanone [Compound 34]",inhibition colchicine binding (% ± SD),[3],32±7%
"Ethyl 5-Bromo-3-(3,4,5-trimethoxybenzoyl)-1H-indole-2-carboxylate [Compound 31]",inhibition colchicine binding (% ± SD),[3],58±2%
"Ethyl 5-Bromo-3-(3,4,5-trimethoxybenzyl)-1H-indole-2-carboxylate [Compound 32]",inhibition colchicine binding (% ± SD),[3],53±4%
"Ethyl 5-Bromo-3-(3,4,5-trimethoxyphenylthio)-1H-indole-2-carboxylate [Compound 30]",inhibition colchicine binding (% ± SD),[3],62±7%
"Ethyl 5-Methoxy-3-(3,4,5-trimethoxybenzoyl)-1H-indole-2-carboxylate [Compound 43]",inhibition colchicine binding (% ± SD),[3],49±4%
"Ethyl 5-Methoxy-3-(3,4,5-trimethoxybenzyl)-1H-indole-2-carboxylate [Compound 45]",inhibition colchicine binding (% ± SD),[3],42±4%
"Methyl 5-Bromo-3-(3,4,5-trimethoxybenzoyl)-1H-indole-2-carboxylate [Compound 28]",inhibition colchicine binding (% ± SD),[3],67±4%
same,"% of cell proliferation, HeLa",[4]; 0.5 μM,41±1.1%
same,"% of cell proliferation, HeLa",[4]; 1 μM,47±0.4%
same,"% of cell proliferation, HCT116/chr3",[5]; 0.5 μM,59±0.2%
same,"% of cell proliferation, HCT116/chr3",[5]; 1 μM,66±3.5%
same,IC50,[6],131 ± 3 nM
same,IC50,[7],191 ± 7 nM
same,IC50,[8],55 ± 40 nM
same,IC50,[9],110 ± 60 nM
same,IC50,[10],280 ± 40 nM
same,IC50,[11],150 nM
"Methyl 5-Bromo-3-(3,4,5-trimethoxybenzyl)-1H-indole-2-carboxylate [Compound 29]",inhibition colchicine binding (% ± SD),[3],59±7%
same,"% of cell proliferation, HeLa",[4]; 0.5 μM,52±0.4%
same,"% of cell proliferation, HeLa",[4]; 1 μM,45±1.6%
same,"% of cell proliferation, HCT116/chr3",[5]; 0.5 μM,51±4.6%
same,"% of cell proliferation, HCT116/chr3",[5]; 1 μM,51±1.6%
same,IC50,[6],160 ± 5 nM
same,IC50,[12],120 ± 10 nM
same,IC50,[7],159 ± 10 nM
same,IC50,[8],35 ± 7 nM
same,IC50,[9],270 ± 100 nM
same,IC50,[10],230 ± 100 nM
same,IC50,[11],140 ± 20 nM
same,effect on viability/growth of BY4741 strain cells,[2],significant BY4741 inhibition
same,serial dilution to which cell growth was limited,[2],third dilution
"Methyl 5-Bromo-3-(3,4,5-trimethoxyphenylthio)-1H-indole-2-carboxylate [Compound 27]",inhibition colchicine binding (% ± SD),[3],75±3%
same,"% of cell proliferation, HeLa",[4]; 0.5 μM,53±0.1%
same,"% of cell proliferation, HeLa",[4]; 1 μM,60±0.1%
same,"% of cell proliferation, HCT116/chr3",[5]; 0.5 μM,57±0.9%
same,"% of cell proliferation, HCT116/chr3",[5]; 1 μM,62±1.9%
same,IC50,[6],189 ± 5 nM
same,IC50,[12],155 ± 9 nM
same,IC50,[7],177 ± 10 nM
same,IC50,[8],100 ± 30 nM
same,IC50,[9],280 ± 30 nM
same,IC50,[10],230 ± 100 nM
same,IC50,[11],140 ± 20 nM
"Methyl 5-Methoxy-3-(3,4,5-trimethoxybenzoyl)-1H-indole-2-carboxylate [Compound 39]",inhibition colchicine binding (% ± SD),[3],78±6%
same,"% of cell proliferation, HeLa",[4]; 0.5 μM,55±0.7%
same,"% of cell proliferation, HeLa",[4]; 1 μM,54±0.3%
same,"% of cell proliferation, HCT116/chr3",[5]; 0.5 μM,57±3.4%
same,"% of cell proliferation, HCT116/chr3",[5]; 1 μM,55±1.2%
same,IC50,[6],140 ± 1 nM
same,IC50,[12],100 ± 5 nM
same,IC50,[7],155 ± 10 nM
same,IC50,[8],35 ± 7 nM
same,IC50,[9],190 ± 20 nM
same,IC50,[10],95 ± 80 nM
same,IC50,[11],110 ± 60 nM
same,effect on viability/growth of BY4741 strain cells,[2],significant inhibitory effects
same,effect on HEK cell morphology,[13],significant morphologic changes
same,effect on M14 cell morphology,[14],significant morphologic changes
"Methyl 5-Methoxy-3-(3,4,5-trimethoxybenzyl)-1H-indole-2-carboxylate [Compound 41]",inhibition colchicine binding (% ± SD),[3],59±1%
same,"% of cell proliferation, HeLa",[4]; 0.5 μM,52±0.7%
same,"% of cell proliferation, HeLa",[4]; 1 μM,51±0.2%
same,"% of cell proliferation, HCT116/chr3",[5]; 0.5 μM,69±6.7%
same,"% of cell proliferation, HCT116/chr3",[5]; 1 μM,69±0.3%
same,IC50,[6],181 ± 3 nM
same,IC50,[12],137 ± 5 nM
same,IC50,[7],189 ± 5 nM
same,IC50,[8],70 ± 10 nM
same,IC50,[9],190 ± 200 nM
same,IC50,[10],130 ± 100 nM
same,IC50,[11],170 ± 50 nM
same,effect on HEK cell morphology,[13],significant morphologic changes
same,effect on M14 cell morphology,[14],significant morphologic changes
"methyl 5-methoxy-3-(3,4,5-trimethoxyphenylthio)-1H-indole-2-carboxylate [Compound 36]",effect on viability/growth of BY4741 strain cells,[2],significant inhibitory effects
